The species entered for one data set is Bos taurus. As to the kind of experiment: Binding affinity to calf thymus duplex DNA by fluorescence spectroscopic method.
For data set [1], the system named is Fibroblast. Kind of data set: Dark toxicity against human fibroblasts at 5 uM measured after 20 mins by spectrophotometric method. The class given is cell-based. The method in brief:
(§1)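 Human fibroblasts or rat H9c2 cardiomyocytes kept 20 min at room temperature in PBS, either in the dark or irradiated at λexc 400 nm, 7 mW/cm2, with or without 5 μM test agent. Cytotoxicity measured in triplicate; means ± SD, n = 3.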

Data set [2] deals with M14. Kind of data set: Dark toxicity in human M14 cells assessed as increase in nitrite levels at 5 uM measured after 20 mins by Griess reagent based spectrophotometric method. The format is cell-based. The conditions noted are these: m14, 20 min. A general note: The Griess reaction detects nitrite, a stable product of nitric oxide.
Data set [3] deals with M14. Kind of data set: Cytotoxicity against 7 mW/cm'2 irradiated human M14 cells assessed as increase in LDH release at 5 uM measured after 20 mins by spectrophotometric method. The class given is functional, cell-based. The method in brief: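 Cells (M14 melanoma, human fibroblasts or rat H9c2 cardiomyocytes) kept 20 min at room temperature in PBS under 400 nm light (7 mW/cm2), alone or with 5 μM compound, given alone or with equimolar 5 μM doxorubicin. Damage read as extracellular LDH release. Triplicate measurements, n = 3.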
(Release of lactate dehydrogenase indicates damage to the cell membrane.)

In data set [4] the test system is M14. As to the kind of experiment: Dark toxicity in human M14 cells assessed as increase in LDH release at 5 uM measured after 20 mins by spectrophotometric method. The class given is cell-based. Conditions: m14, 20 min. In a few lines: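 Cells (M14 melanoma, human fibroblasts or rat H9c2 cardiomyocytes) kept 20 min at room temperature in PBS in the dark, with 5 μM compound, given alone or with equimolar 5 μM doxorubicin. Cytotoxicity read as extracellular LDH release. Triplicate measurements, n = 3.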

Data set [5] concerns Fibroblast. Kind of data set: Cytotoxicity against 7 mW/cm'2 irradiated human fibroblasts at 5 uM measured after 20 mins by spectrophotometric method. The format is cell-based. The method in brief: as §1
The test system of data set [6] is H9c2. Kind of data set: Dark toxicity against rat H9c2 cells at 5 uM measured after 20 mins by spectrophotometric method. The class given is cell-based. Conditions: h9c2, 20 min. In a few lines:
as §1

Data set [7] concerns H9c2. Kind of data set: Cytotoxicity against 7 mW/cm'2 irradiated rat H9c2 cells at 5 uM measured after 20 mins by spectrophotometric method. The conditions noted are these: h9c2, 20 min. The format is cell-based. The method in brief:
as §1

The source made the active and inactive calls. The rule behind the calls is not given here.

Molecule `COc1cccc2c1C(=O)c1c(O)c3c(c(O)c1C2=O)C[C@@](O)(C(=O)CO)C[C@@H]3O[C@H]1C[C@H](N)[C@H](O)[C@H](C)O1.Cl` [DOXORUBICIN HYDROCHLORIDE] displayed a K in the data set filed under Bos taurus of 630000 M⁻¹. The Activity entry is “Toxic” in the data set on Fibroblast [1]; “Non-Toxic” with M14 [2]; “Non-Toxic” with M14 [4]; “Toxic” with Fibroblast [5]; “Toxic” in the data set on H9c2 [6]; “Toxic” in the data set on H9c2 [7]. The result in the data set with M14 [3] was inactive.

Values taken from ChEMBL document CHEMBL4000256, “Light-Regulated NO Release as a Novel Strategy To Overcome Doxorubicin Multidrug Resistance” (ACS Med Chem Lett, 2017).
